According to ChEMBL document CHEMBL1129527, “Synthesis, chromatographic resolution, and anti-human immunodeficiency virus activity of (+/-)-calanolide A and its enantiomers” (J Med Chem, 1996):

Tests used:
[1] = Therapeutic index is the ratio between IC50/EC50 of HIV-I RFII strain in CEM cell line; assay type: cell-based, CCRF-CEM; conditions: human, CEM cells infected with HIV-1 RFII strain; read-out: TI
Procedure, shortened: (§1)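 CEM-SS cells in RPMI 1640 with 10% heat-inactivated FCS, infected at ~0.12 TCID50/cell for 4 h at 37 °C, washed, and seeded at 10^4 cells/mL. Drug dilutions from DMSO went up to 100 µg/mL, in triplicate on infected wells and duplicate on uninfected wells. MTT viability was measured after 6 days.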

CCRF-CEM = assay: Anti-HIV activity against HIV-I RFII strain in CEM cell line; assay type: functional, cell-based; conditions: Homo sapiens; procedure, shortened: as §1
MT2 [2] = assay: Anti-HIV activity against HIV-I A17 strain in MT2 cell line; assay type: functional, cell-based; conditions: Homo sapiens
Procedure, shortened: (§2)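 MT-2 cells in RPMI 1640 with 10% heat-inactivated FCS and 25 mM HEPES, infected at MOI ~0.03 TCID50/cell for 4 h at 37 °C, then washed. Seeded at 10^4 cells/mL. Compounds were diluted from DMSO to a top concentration of 100 µg/mL (≤0.25% DMSO), in triplicate with infected cells and duplicate with uninfected cells. MTT viability was read at day 7. EC50 protects against virus-induced killing; IC50 is cytotoxicity.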

MT2 [3] = assay: (§3) Anti-HIV activity against HIV-I G910-6 strain in MT2 cell line; assay type: functional, cell-based; conditions: Homo sapiens; procedure, shortened: as §2
MT2 [4] = assay: (§4) Anti-HIV activity against HIV-I H112-2 strain in MT2 cell line; assay type: functional, cell-based; conditions: Homo sapiens; procedure, shortened: as §2
MT2 [5] = assay: Anti-HIV activity against HIV-I IIIB strain in MT2 cell line; assay type: functional, cell-based; conditions: Homo sapiens; procedure, shortened: as §2
[6] = Therapeutic index is the ratio between IC50/EC50 of HIV-I A17 strain in MT2 cell line; assay type: cell-based; conditions: human, MT2 cells infected with HIV-1 A17 strain; read-out: TI; procedure, shortened: as §2
[7] = Therapeutic index is the ratio between IC50/EC50 of HIV-I G910-6 strain in MT2 cell line; assay type: cell-based; conditions: human, MT2 cells infected with HIV-1 G910-6 strain; read-out: TI; procedure, shortened: as §2
[8] = Therapeutic index is the ratio between IC50/EC50 of HIV-I H112-2 strain in MT2 cell line; assay type: cell-based; conditions: human, MT2 cells infected with HIV-1 H112-2 strain; read-out: TI; procedure, shortened: as §2
[9] = Therapeutic index is the ratio between IC50/EC50 of HIV-I IIIB strain in MT2 cell line; assay type: cell-based; conditions: human, MT2 cells infected with HIV-1 IIIB strain; read-out: TI; procedure, shortened: as §2
Nucleic Acid [10] = assay: Inhibitory activity against DNA polymerase alpha; IA=inactive; assay type: nucleic-acid assay
Procedure, shortened: (§5)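 Polymerase α or β (0.5 unit) in Tris·HCl with 5 mM KCl, 10 mM MgCl2, 1.5 mM DTT, BSA, and 12% glycerol. Template was 41 µM activated calf thymus DNA, with 80 µM each dATP, dCTP, dGTP and ATP, plus [3H]TTP. Compound was added in DMSO, duplicate wells, 37 °C. Incorporation was counted by scintillation. IC50 came from 10-point half-log dose–response curves.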

Nucleic Acid [11] = assay: Inhibitory activity against DNA polymerase beta; assay type: nucleic-acid assay; procedure, shortened: as §5
[12] = target: DNA-directed RNA polymerase subunit beta (Escherichia coli K-12, UniProt P0A8V2); assay: Inhibitory activity against RNA polymerase; IA=inactive
Procedure, shortened: (§6)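 RNA polymerase (0.5 unit) in Tris·HCl with 150 mM KCl, 10 mM MgCl2, 0.1 mM DTT, and BSA. Template was 41 µM native calf thymus DNA, with 80 µM each ATP, CTP and GTP, plus [3H]UTP. Compounds in DMSO were prescreened at 200 µg/mL. […] Percent inhibition = (1 − test/DMSO control) × 100.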

[13] = target: DNA-directed RNA polymerase subunit beta (Escherichia coli K-12) (UniProt P0A8V2); assay: Percent inhibition against RNA polymerase at dose 200 ug/mL; procedure, shortened: as §6
[14] = tested on: Avian myeloblastosis virus; assay: Inhibitory activity against Avian Myeloblastosis Virus Reverse Transcriptase (AMV RT); IA=inactive; assay type: functional
[15] = tested on: Avian myeloblastosis virus; assay: Percent inhibition against Avian Myeloblastosis Virus Reverse Transcriptase (AMV RT) at dose 200 ug/mL; assay type: functional
MT2 [16] = assay: as §3; assay type: functional; conditions: Homo sapiens; procedure, shortened: as §2
MT2 [17] = assay: as §4; assay type: functional; conditions: Homo sapiens; procedure, shortened: as §2
[18] = tested on: Avian myeloblastosis virus; assay: Inhibitory activity against Avian Myeloblastosis Virus Reverse Transcriptase (AMV RT); inactive; assay type: functional

DNA-directed RNA polymerase subunit beta (Escherichia coli K-12), sequence (P0A8V2 whole entry, looked up): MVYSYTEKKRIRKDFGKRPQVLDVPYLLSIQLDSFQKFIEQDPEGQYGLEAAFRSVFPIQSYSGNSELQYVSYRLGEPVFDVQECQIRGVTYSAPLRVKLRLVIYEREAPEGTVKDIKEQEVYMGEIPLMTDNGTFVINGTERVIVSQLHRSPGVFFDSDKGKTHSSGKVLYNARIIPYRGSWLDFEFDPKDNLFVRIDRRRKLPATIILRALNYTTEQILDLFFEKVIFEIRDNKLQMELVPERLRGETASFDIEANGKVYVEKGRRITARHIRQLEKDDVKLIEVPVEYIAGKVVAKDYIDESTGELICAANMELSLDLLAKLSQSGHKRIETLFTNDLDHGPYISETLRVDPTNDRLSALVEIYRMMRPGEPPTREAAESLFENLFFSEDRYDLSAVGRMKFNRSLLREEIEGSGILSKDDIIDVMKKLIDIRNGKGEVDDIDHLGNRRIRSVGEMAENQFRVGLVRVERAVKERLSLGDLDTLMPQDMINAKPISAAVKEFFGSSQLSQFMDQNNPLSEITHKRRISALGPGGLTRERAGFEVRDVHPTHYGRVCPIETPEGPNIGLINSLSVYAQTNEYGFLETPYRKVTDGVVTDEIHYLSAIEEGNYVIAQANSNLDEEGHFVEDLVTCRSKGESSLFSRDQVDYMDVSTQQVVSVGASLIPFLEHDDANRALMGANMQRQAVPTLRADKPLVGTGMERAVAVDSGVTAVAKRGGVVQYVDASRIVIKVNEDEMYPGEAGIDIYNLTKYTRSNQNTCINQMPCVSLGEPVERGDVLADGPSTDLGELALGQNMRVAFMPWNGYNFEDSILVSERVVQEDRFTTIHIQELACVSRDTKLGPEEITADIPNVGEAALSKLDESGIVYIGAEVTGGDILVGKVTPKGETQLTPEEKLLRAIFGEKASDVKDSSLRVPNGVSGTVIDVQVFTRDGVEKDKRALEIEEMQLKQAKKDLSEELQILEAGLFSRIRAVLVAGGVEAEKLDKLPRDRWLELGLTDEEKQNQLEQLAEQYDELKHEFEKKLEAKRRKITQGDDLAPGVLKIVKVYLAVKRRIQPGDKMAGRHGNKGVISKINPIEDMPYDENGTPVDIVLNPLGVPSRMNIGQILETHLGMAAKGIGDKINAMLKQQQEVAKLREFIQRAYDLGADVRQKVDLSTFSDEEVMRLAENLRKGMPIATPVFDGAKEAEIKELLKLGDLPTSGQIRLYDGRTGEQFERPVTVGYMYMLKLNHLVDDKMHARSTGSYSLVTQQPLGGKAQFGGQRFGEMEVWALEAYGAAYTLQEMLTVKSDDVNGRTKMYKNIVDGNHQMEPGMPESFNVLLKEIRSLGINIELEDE
DNA-directed RNA polymerase subunit beta, sequence (P0A8V2 whole entry): as the sequence (P0A8V2 whole entry, looked up) above

Work on Nc1ccn([C@H]2CC[C@@H](CO)O2)c(=O)n1 [ZALCITABINE] yielded a selectivity ratio [1] of 250, an EC50 (CCRF-CEM) of 0.189 µM and an EC50 (MT2 [2]) of 0.331 µM. It also gave an EC50 (MT2 [3]) of 0.994 µM, an EC50 (MT2 [4]) of 1.56 µM and an EC50 (MT2 [5]) of 0.9 µM. The selectivity ratio [6] was 408, the selectivity ratio [7] was 213 and the selectivity ratio [8] was 166. It also gave a selectivity ratio [9] of 93.
Cc1cn([C@H]2C[C@H](N=[N+]=[N-])[C@@H](CO)O2)c(=O)[nH]c1=O [ZIDOVUDINE] gave a selectivity ratio [1] of 13100, an EC50 (CCRF-CEM) of 0.023 µM and an EC50 (MT2 [2]) of 0.014 µM. The EC50 (MT2 [4]) was 0.037 µM, the EC50 (MT2 [5]) was 0.029 µM and the selectivity ratio [6] was 5960. For the same compound, the selectivity ratio [8] was 3240 and the selectivity ratio [9] was 1780.
With CCCc1cc(=O)oc2c3c(c4c(c12)OC(C)(C)C=C4)O[C@@H](C)C(C)[C@@H]3O (mixture of isomers) the EC50 (CCRF-CEM) was 0.486 µM, the IC50 (Nucleic Acid [10]) was “Not Active” and the IC50 (Nucleic Acid [11]) was 279 µM. The EC50 (MT2 [2]) was 0.297 µM, the EC50 (MT2 [3]) was 0.108 µM and the EC50 (MT2 [4]) was 0.135 µM. The EC50 (MT2 [5]) was 0.108 µM, the IC50 [12] was “Not Active” and the inhibition [13] was 27.8%. For the same compound, the IC50 [14] was “Not Active” and the inhibition at 200 µg/mL [15] was 13.3%.
In the case of CCCc1cc(=O)oc2c3c(c4c(c12)OC(C)(C)C=C4)O[C@@H](C)[C@H](C)[C@@H]3O [COSTATOLIDE], the IC50 (Nucleic Acid [10]) is reported as “Not Active”, the IC50 (Nucleic Acid [11]) is reported as 214 µM and the IC25 (MT2 [16]) is reported as 3.97 µM. The IC25 (MT2 [17]) was 4.05 µM, the IC50 [12] was “Not Active” and the inhibition [13] was 12.1%. For the same compound, the IC50 [14] was “Not Active” and the inhibition at 200 µg/mL [15] was 16.8%.
With CCCc1cc(=O)oc2c3c(c4c(c12)OC(C)(C)C=C4)O[C@H](C)[C@@H](C)[C@@H]3O [CALANOLIDE A] the EC50 (CCRF-CEM) was 0.267 µM, the IC50 (Nucleic Acid [10]) was “Not Active” and the IC50 (Nucleic Acid [11]) was 205 µM. It also gave an EC50 (MT2 [2]) of 0.427 µM, an EC50 (MT2 [3]) of 0.027 µM and an EC50 (MT2 [4]) of 0.107 µM. For the same compound, the EC50 (MT2 [5]) was 0.053 µM, the IC50 [12] was “Not Active” and the inhibition [13] was 16%. The IC50 [18] was “Not Active” and the inhibition at 200 µg/mL [15] was 20.6%.
